# Reference: ChEMBL document CHEMBL1124374, “Enkephalinase inhibitors. 1. 2,4-Dibenzylglutaric acid derivatives” (J Med Chem, 1989)
# Activity calls are given as the source filed them.
# Experiments:
# [1] = target: T1, Neprilysin (Rattus norvegicus, UniProt P07861); test: Inhibition of enkephalinase activity in synaptic membranes prepared from rat striatum; assay type: cell membranes
# T1 sequence (P07861 whole entry): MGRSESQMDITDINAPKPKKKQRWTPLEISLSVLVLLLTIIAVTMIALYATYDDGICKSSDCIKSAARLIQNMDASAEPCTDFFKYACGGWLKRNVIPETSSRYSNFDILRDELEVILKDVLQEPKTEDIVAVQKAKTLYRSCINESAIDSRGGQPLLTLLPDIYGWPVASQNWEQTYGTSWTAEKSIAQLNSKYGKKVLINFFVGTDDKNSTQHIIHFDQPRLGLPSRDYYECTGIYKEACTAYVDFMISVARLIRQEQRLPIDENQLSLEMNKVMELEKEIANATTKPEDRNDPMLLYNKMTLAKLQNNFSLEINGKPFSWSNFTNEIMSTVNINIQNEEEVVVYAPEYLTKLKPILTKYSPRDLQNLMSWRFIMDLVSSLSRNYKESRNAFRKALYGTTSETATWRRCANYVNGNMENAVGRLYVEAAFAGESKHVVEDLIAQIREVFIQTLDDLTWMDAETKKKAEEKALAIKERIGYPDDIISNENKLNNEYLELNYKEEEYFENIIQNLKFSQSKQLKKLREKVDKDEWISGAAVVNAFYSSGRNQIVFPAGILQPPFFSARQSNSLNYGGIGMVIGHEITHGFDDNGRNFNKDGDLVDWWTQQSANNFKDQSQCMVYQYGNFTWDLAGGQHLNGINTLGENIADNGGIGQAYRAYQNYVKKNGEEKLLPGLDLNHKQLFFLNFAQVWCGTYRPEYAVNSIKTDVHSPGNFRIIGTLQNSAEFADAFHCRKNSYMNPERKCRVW
# [2] = tested on: Mus musculus; test: Doubling of hotplate jump-latency activity in mouse after intra cerebro ventricular administration of the compound; assay type: functional
# Outline: (§1)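 Male CF1 mice (18–23 g) dosed icv or sc; 15 min later placed singly on a copper hot plate held at 55 °C. Latency to jump recorded, cutoff 240 s. MED = minimum effective dose. ED200 = dose doubling jump latency.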
# [3] = tested on: Mus musculus; test: Hot-plate jump-latency activity in mouse 15 minutes after subcutaneous administration; assay type: functional; settings: sc, 0.25 h, read-out: MED; outline: as §1
# [4] = tested on: Mus musculus; test: Tail-flick latency observed in CF-1 mice after the administration (30 mg/kg) followed by icv administration of DAEM ([D-Ala2,Met5]enkephalin); IA is Inactive; assay type: functional, organism-based
# Outline: (§2)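 Male CF-1 mice (20–22 g) given test agent or vehicle sc, followed immediately by icv DAEM (1 μg) or vehicle. Tail-flick latency measured 30 min later, cutoff 10 s, n = 10.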
# [5] = target: T2, Neprilysin (Oryctolagus cuniculus, UniProt P08049); test: Inhibitory activity against Enkephalinase from rabbit using method 2 is determined.
# T2 sequence (P08049 whole entry): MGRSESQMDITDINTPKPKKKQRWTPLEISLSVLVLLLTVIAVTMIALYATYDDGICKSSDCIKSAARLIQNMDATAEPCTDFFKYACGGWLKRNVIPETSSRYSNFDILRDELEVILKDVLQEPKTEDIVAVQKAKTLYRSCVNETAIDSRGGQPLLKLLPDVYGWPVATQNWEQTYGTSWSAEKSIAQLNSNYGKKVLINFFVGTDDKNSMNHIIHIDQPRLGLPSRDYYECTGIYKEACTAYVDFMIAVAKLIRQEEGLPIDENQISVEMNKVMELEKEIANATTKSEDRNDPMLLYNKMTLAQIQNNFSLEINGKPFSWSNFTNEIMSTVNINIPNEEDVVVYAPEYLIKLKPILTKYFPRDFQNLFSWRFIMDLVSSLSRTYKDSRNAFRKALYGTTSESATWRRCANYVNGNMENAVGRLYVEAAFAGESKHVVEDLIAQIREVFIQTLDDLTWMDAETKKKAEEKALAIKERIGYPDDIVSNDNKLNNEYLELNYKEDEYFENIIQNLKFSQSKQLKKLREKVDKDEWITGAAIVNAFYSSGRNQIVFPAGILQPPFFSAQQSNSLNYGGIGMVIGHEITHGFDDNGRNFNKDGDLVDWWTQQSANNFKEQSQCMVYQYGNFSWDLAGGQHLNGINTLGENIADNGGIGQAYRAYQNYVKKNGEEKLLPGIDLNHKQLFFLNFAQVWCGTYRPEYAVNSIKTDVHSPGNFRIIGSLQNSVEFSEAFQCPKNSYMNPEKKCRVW
# Outline: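 Rabbit protease 24.11 (15 ng protein) incubated 10 min at 37 °C with [Tyr-3H]Leu-enkephalin plus unlabeled Leu-enkephalin (1 μM final) in 50 mM Tris-HCl, pH 6.5. Stopped with TFA. Tyr-Gly-Gly product separated from substrate by C4 reverse-phase HPLC (isocratic, 0.09% TFA/acetonitrile). Fractions counted by scintillation.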
# [6] = tested on: Mus musculus; test: Tail-flick latency observed in CF-1 mice after the administration (30 mg/kg) followed by icv administration of DAEM ([D-Ala2,Met5]enkephalin); assay type: functional; outline: as §2
# [7] = target: T2, Neprilysin; test: Inhibition of enkephalinase activity in membranes prepared from rabbit
# [8] = tested on: Mus musculus; test: Stretching activity in male CF-1 mice, after the intra peritoneal administration of acetic acid and subcutaneous administration of compound; assay type: functional
# Outline: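 Male CF-1 mice (18–22 g), twelve per dose of agent or vehicle, dosed sc 15 min before ip 3% aqueous acetic acid at 10 mL/kg. Five minutes after irritant, stretching episodes counted over 10 min. ED50 derived from these counts.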
# [9] = tested on: Mus musculus; test: Doubling of hotplate jump-latency activity in mouse after subcutaneous administration is determined; assay type: functional; outline: as §1
# [10] = tested on: Opioid receptor; test: Ability to displace tritium-labeled naloxone at opiate receptors, at 10 uM concentration
# [11] = tested on: Mus musculus; test: Antinociceptive effect was determined by mouse hot plate assay after sc administration of the compound; assay type: functional; outline: as §1
IC50 [1] [µM],Compound,also measured
> 1,CCOC(=O)C(Cc1ccccc1)CC(Cc1ccccc1)C(=O)NCCC(=O)O (configuration not stated),ED200 [2]: 16 µg; minimal effective dose [3]: > 100 mg/kg; Reaction time [4]: inactive
0.074,O=C(O)C(Cc1c[nH]c2ccccc12)NC(=O)[C@H](Cc1ccccc1)C[C@@H](Cc1ccccc1)C(=O)O (some centres not stated),–
0.04,CC(C)CC(NC(=O)[C@H](Cc1ccccc1)C[C@@H](Cc1ccccc1)C(=O)O)C(=O)O (some centres not stated),–
0.025,O=C(O)Cc1ccccc1NC(=O)[C@H](Cc1ccccc1)C[C@@H](Cc1ccccc1)C(=O)O,–
1,O=C(O)c1ccccc1NC(=O)C(Cc1ccccc1)CC(Cc1ccccc1)C(=O)O (configuration not stated),–
0.8,O=C(O)c1ccc(NC(=O)[C@@H](Cc2ccccc2)C[C@H](Cc2ccccc2)C(=O)O)cc1,–
0.008,O=C(O)CCNC(=O)[C@H](Cc1ccccc1)C[C@@H](Cc1ccccc1)C(=O)O,IC50 [5]: 0.005 µM; ED200 [2]: 15 µg; Reaction time [6]: 8.6 s; minimal effective dose [3]: > 30 mg/kg
–,O=C(O)CCCNC(=O)C(Cc1ccccc1)CC(Cc1ccccc1)C(=O)O (configuration not stated),IC50 [7]: 0.057 µM
1,O=C(O)CCNC(=O)C(CCc1ccccc1)CC(CCc1ccccc1)C(=O)O (configuration not stated),–
0.009,O=C(O)CCC(=O)NC(Cc1ccccc1)CC(Cc1ccccc1)C(=O)O (configuration not stated),–
0.012,O=C(NCc1ccc(O)c(O)c1)C(CS)Cc1ccccc1 (configuration not stated),ED50 [8]: 5 mg/kg; ED200 [9]: 15 mg/kg; inhibition [10]: 15%
1,O=C(O)C(Cc1ccccc1)CC(Cc1ccccc1)C(=O)NCCCO (configuration not stated),–
–,O=C(O)CCNC(=O)[C@H](Cc1ccccc1)C[C@@H](Cc1ccccc1)C(=O)OC1OC(=O)c2ccccc21 (some centres not stated),minimal effective dose [3]: 30 mg/kg
> 1,O=C(O)CCNC(=O)[C@@H](Cc1ccccc1)C[C@H](Cc1ccccc1)C(=O)O,–
0.005,O=C(O)C(CCc1ccccc1)NC(=O)[C@H](Cc1ccccc1)C[C@@H](Cc1ccccc1)C(=O)O (some centres not stated),–
0.02,O=C([O-])[C@H](Cc1ccccc1)C[C@@H](Cc1ccccc1)C(=O)NCc1ccc(O)c(O)c1.[Na+],ED200 [11]: >100 mg/kg
